Assay outcomes (PubChem BioAssay)
RAM inhibit: inhibitors of the yeast RAM network; hit rate 1.8% among 190,000; S. cerevisiae dse1pr::URA3 reporter, 5-FOA growth OD615, 2 d; analog-sensitive cbk1-as2 kinase mutant strain; inhibition, % at 50 µM; AID 868;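 active = inhibition above a set limit, 3 SD over mean compound inhibition, cut at about 8.4% in these data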;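 note: 0% = DMSO-only wells with no growth and 100% = 10 µM 1-NA-PP1 full growth; inhibition rescues growth on 5-FOA so higher OD means more RAM inhibition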
Yeast life ext: yeast lifespan extension; hit rate 0.68% among 130,000; inhibition of the nicotinamide effect, % at 10 µM; S. cerevisiae growth with nicotinamide, OD615; deaD strain in restrictive glucose medium;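 active = inhibition above a set limit, placed 3 SD over the median of all compounds, cut at about 26% in these data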;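 note: 0% = nicotinamide-treated wells and 100% = cells grown without nicotinamide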
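System: Modified budding yeast, DeaD strain | Buffer or medium: Restrictive glucose medium | Also added: 1.5 mM nicotinamide | Doses: 10 µM single point, 0.25% DMSO | Schedule: 48 h compound exposure at 30 °C, humidified | Detection: Absorbance at 615 nm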
Yeast growth inh: reduces growth of yeast BB579 in restrictive medium; S. cerevisiae BB579 growth, OD615, 48 h; inhibition, % at 10 µM; hit rate 0.51% among 140,000; AID 804;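 active = inhibition above a set limit, 3 SD over the mean compound inhibition, cut at about 44% in these data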
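Test system: Saccharomyces cerevisiae DeaD strain BB579, replicative lifespan model yeast | Buffer or medium: Restrictive CSMM-D medium | Doses: One dose, 10 µM compound with 0.25% DMSO | Incubation: 48 h exposure, 30 °C | Detection: Culture absorbance at 615 nm | Control set: Amphotericin B at 10 µg/mL as positive control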
Active calls of the source: *; x = no result given. Only some compounds are listed: those with a hit (about 2.6% of all), similar ones and a draw of the others.

SMILES	RAM inhibit	Yeast life ext	Yeast growth inh
CC(=O)Nc1ccc(NC2=Nc3ccccc3N3C2=Nc2c(c(C)nn2-c2ccccc2)C3c2ccccc2)cc1 (stereo not drawn)	9.4*	-7	-67
CCCNCc1cc(OC)c(OCc2ccccc2)cc1Br	0	x	x
Cc1ccnc(NC(=O)CCC(=O)N(CC(=O)NC2CCCCC2)Cc2cccs2)c1	1	x	x
Cc1cc(C)c(C#N)c(SCc2ccccc2[N+](=O)[O-])n1	4	-1	-31
COc1ccc(-c2ccc(-c3noc(C)n3)c(OC)n2)cc1	4	-23	-40
Cc1cccc(C)c1NC(=O)COC(=O)c1cccnc1	1	x	x
Nc1c(Cl)ncnc1N/N=C/c1ccccn1	0	-13	96*
COc1ccc(N=C2S/C(=C\c3ccc(C)o3)C(=O)N2CC(C)C)cc1	11*	54	-12
CC(C)c1ccc2c(c1)[C@H]1OCC[C@H]1[C@@H](c1cccs1)N2	0	-4	-15
CCOC(=O)C1(CCCc2ccccc2)CCN(C(=O)CN2C(=O)CSC2=O)CC1	3	x	x
Cc1cc(-c2ccccc2)n2ncc(-c3ccccc3)c2n1	4	-5	1
Cc1c(N=Nc2c(-c3ccc([N+](=O)[O-])cc3)[nH]n(C(N)=S)c2=O)cccc1[N+](=O)[O-]	11*	x	x
CSc1nc(-c2ccco2)nn1C(=O)c1cccs1	4	-8	8
CCOc1nc(-c2ccccc2)ccc1-c1noc(-c2ccco2)n1	5	-6	-31
N#Cc1ccccc1NC(=O)c1ccc2c(Cl)c3c(nc2c1)CCCC3	1	-2	45*
CCCNC(=O)c1ccccc1NC(=O)c1ccccc1SC	1	x	x
Cc1ccc(SCc2ccc(C(=O)Nc3ccccc3Br)cc2)cc1	5	11	-30
COC(=O)c1sc(S(=O)(=O)Nc2ccc(C)cc2)c(C(=O)OC)c1C	7	38*	-41
CCN(CC)C(=N)N1c2ccccc2CCC1C (stereo not drawn)	-1	x	x
CN1CCN(c2ccc(NC(=O)c3ccc(C#N)cc3F)cc2Cl)CC1	0	x	x
Fc1ccc(N/N=C/c2ccncc2)c(F)c1	2	-11	-1
COc1ccc(OC)c(-c2cc(C(=O)Nc3cccc(Cl)c3)no2)c1	2	-10	-35
CCCn1c(NC(=O)c2ccco2)nc2ccccc21	0	-8	-19
CCCCc1ccc(NC(=S)Nc2ccc(Nc3ccc(OC)cc3)cc2)cc1	7	-5	56*
COC(=O)c1sc(S(=O)(=O)NCc2ccccc2)c(C(=O)OC)c1C	0	1	-44
SMILES	RAM inhibit	Yeast life ext	Yeast growth inh
CCc1cc2c(SCC(=O)Nc3cc(C)on3)ncnc2s1	5	x	x
CN1CCN(C(=O)CSc2ccc(C(F)(F)F)cc2[N+](=O)[O-])CC1	0	30*	-17
COc1cc(NC2c3ncccc3C(=O)N2Cc2ccco2)cc(OC)c1OC (stereo not drawn)	2	x	x
COc1ccc(C(=O)Nc2ccc(NC(=O)c3cccs3)cc2)cc1[N+](=O)[O-]	2	2	-39
COc1ccccc1NC(=O)Nc1nc(C(C)(C)C)cs1	3	x	x
O=C(O)c1cccc(COc2ccccc2Cl)c1	0	-6	-60
c1ccc2c(c1)C(=Nn1cnnc1)c1ccccc1-2	1	-19	54*
COc1ccccc1-c1nc(C#N)c(N2CCc3ccccc3C2)o1	10*	-23	-59
CC(=O)N(C)c1ccc(C(O)(C(F)(F)F)C(F)(F)F)cc1	1	x	x
O=C(CNCC1CCCO1)NCc1ccco1 (stereo not drawn)	0	x	x
C=CCn1c(C)cc(C(=O)CSc2nc3ccccc3c(=O)[nH]2)c1C	2	69*	-61
Cc1cc(SCC(=O)OCC(=O)NCc2ccc3c(c2)OCO3)c(C)cc1Br	11*	-1	-16
Cc1cccc(NC(=O)N2CCC(NC(=O)c3ccccc3C)CC2)c1	9.6*	-3	1
CC(=O)Nc1cccc(NC(=O)c2cc(-c3cccnc3)nc3ccc(Cl)cc23)c1	9.3*	x	x
COc1ccccc1N=C(C)C1=C(O)CC(c2ccccc2)CC1=O (stereo not drawn)	-1	x	x
CC(C)c1ccc(OCC(=O)N(Cc2ccccc2)c2ccccn2)cc1	1	3	-33
COc1ccccc1-c1cc(C(F)(F)F)nc(NCc2cccs2)n1	10*	-1	-43
Cc1ccc(-n2cccc2/C=C2/C(=N)N3C(=NC2=O)SN=C3S(C)(=O)=O)cc1	8	x	x
